# High-throughput results deposited in PubChem by The Scripps Research Institute Molecular Screening Center.
# Only some compounds are listed: those with a hit (about 3.1% of all), similar ones and a draw of the others.
# GalR3 antag: antagonists of human GalR3; O60755; HEK293 GalR3-CNG cAMP membrane potential fluorescence; galR3 body fused to GalR1 C-terminus; inhibition, % at 3 µM; 360,000 compounds, 0.44% hits; AID 651719;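 active means inhibition above the screen-wide average plus 3 SD, cut at about 13% in these data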;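 further: forskolin and galanin both at EC90 stimulate the cells; cAMP rise reported by CNG channel membrane potential dye signal; 0% = forskolin plus galanin with DMSO and 100% = forskolin alone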
# CHO parental Ca: counter-screen for OX1R antagonists: effect in parental CHO cells. parental CHO-K1, ATP-induced calcium, Fluo-8 fluorescence. inhibition, % at 5.6 µM. 330,000 compounds, 0.63% hits. AID 463079;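 active means inhibition above that plate's mean sample inhibition plus 3 SD, cut at about 26% in these data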;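 further: 0% = ATP-challenged DMSO wells and 100% = DMSO wells without ATP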
#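 Assay system: parental CHO cells; Read-out basis: percent inhibition of ATP-evoked calcium rise, normalized to controls; Benchmarks: ATP and no-ATP DMSO wells; Compound dosing: single nominal dose of 5.6 µM per compound; Signal: Fluo-8 calcium dye fluorescence; Also added: ATP as calcium-mobilizing challenge; Repeats: singlicate.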
# GPR7 antag: blocks human GPR7 receptor signaling. GPR7-expressing cells, fluorescence antagonist assay. P48145. AID 1861. 290,000 compounds, 1.1% hits. inhibition, % at 4.4 µM; in the data active means inhibition above about 16%, passing the limit was not always enough;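 further: cells stimulated with the agonist NPW; 0% = agonist with vehicle and 100% = vehicle without agonist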
# Target sequence (P48145 whole entry, looked up): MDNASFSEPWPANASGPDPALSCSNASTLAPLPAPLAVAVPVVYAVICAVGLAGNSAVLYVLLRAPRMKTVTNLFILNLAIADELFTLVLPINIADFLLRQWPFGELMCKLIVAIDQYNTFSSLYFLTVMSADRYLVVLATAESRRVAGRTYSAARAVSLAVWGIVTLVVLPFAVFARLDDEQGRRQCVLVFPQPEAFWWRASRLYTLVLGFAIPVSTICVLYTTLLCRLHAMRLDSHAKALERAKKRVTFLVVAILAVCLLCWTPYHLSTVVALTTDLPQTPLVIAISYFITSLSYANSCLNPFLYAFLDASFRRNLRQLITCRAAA
# OX1R antag-1: blocks the human orexin 1 receptor; O43613; CHO/OX1R cells, Fluo-8 calcium fluorescence, orexin A; inhibition, % at 5 µM; 330,000 compounds, 0.43% hits;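 active means inhibition above its plate's threshold, mean inhibition of all tested compounds on the plate plus 3 SD, cut at about 37% in these data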;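 further: 0% = orexin A challenge wells and 100% = SB-334867-A antagonist wells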
# OX1R antag-2: OX1R (human) antagonism | O43613 | OX1R-expressing cells, FRET antagonist read-out | inhibition, % at 6.6 µM | 330,000 compounds, 1.8% hits | AID 485270; in the data active means inhibition mostly above about 38%, no sharp cut-off; inactive means mostly below about 40%;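 further: 0% = agonist challenge alone and 100% = reference antagonist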
# GalR3 antag conf: GalR3 (human) antagonism, confirmation; shares compounds with GalR3 antag; HEK293 GalR3 CNG cAMP biosensor, membrane potential fluorescence; galR3 fused to GalR1 carboxy tail; challenged with forskolin and galanin at EC90; inhibition, % at 3 µM; 1,600 compounds, 59% hits; AID 652245;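 active means inhibition above the primary screen's cutoff, the mean inhibition of all screened compounds plus 3 SD, cut at about 13% in these data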;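 further: 0% = forskolin plus galanin and 100% = forskolin alone with DMSO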
# HEK-CNG parental: acts as nonspecific agonist in parental HEK-CNG cells. shares compounds with GalR3 antag. HEK293-CNG parental cells, cAMP membrane potential fluorescence; normalised: DMSO wells 0%, forskolin wells 100%. activation, % at 3 µM. 1,600 compounds, 10% hits. AID 652268; in the data active means activation above about 1.3%
# * marks the source's active call; other numbers are inactive results; . = not tested or not shown.
SMILES,GalR3 antag,CHO parental Ca,GPR7 antag,OX1R antag-1,OX1R antag-2,GalR3 antag conf,HEK-CNG parental
COc1ccccc1NC(=O)CSC1=NC(=O)C(Cc2ccccc2)C(=O)N1 (centres undefined),13*,0,1,1,12,-3,0
O=C(COC(=O)c1ccc(F)cc1F)NC(=O)Nc1ccc2c(c1)OCCO2,-3,-14,.,-1,5,.,.
CN(C)S(=O)(=O)Oc1cccc(C(=O)Nc2ccc(Cl)cc2)c1,28*,22,20,5,53,51*,-1
COc1ccc(C(=O)c2coc(-c3ccccc3C(=O)O)c2C(=O)O)cc1,14*,2,-4,-1,3,-3,0
CC(C)(C)Cc1c(-c2cccc(Br)c2)nc2ccc(Cl)cn12,-6,.,.,.,.,.,.
Cc1c(Br)c([N+](=O)[O-])nn1CC(=O)NCCc1ccc(Cl)cc1,-3,-17,9,-18,6,.,.
Nc1ccccc1-n1nc2ccc3ccccc3c2n1,-5,.,.,.,.,.,.
Nn1cnnc1N/N=C/c1cccc(Cl)c1Cl,-7,.,-17,.,.,.,.
COc1ccc(NS(=O)(=O)c2ccc3c(c2)CCN3C(=O)CCC(=O)O)cc1OC,-14,6,10,-15,6,.,.
CC(C)C(=O)NC(c1cccc([N+](=O)[O-])c1)c1c(O)ccc2ccccc12 (centres undefined),16*,-17,-13,-11,27,-5,1
CCC(C)[C@H](NS(=O)(=O)c1ccc(C)cc1)C(=O)N1CCC(C(=O)N[C@H](C(=O)O)c2ccccc2)CC1 (some centres undefined),30*,-8,-8,-22,18,12,0
CCOC(=O)c1sc(N2C(=O)C(O)=C(C(=O)c3ccc(C)o3)C2c2ccc(OC)c(OC)c2)nc1C (centres undefined),34*,-24,-31,-31,5,15*,0
CCOc1ccc(CCNS(=O)(=O)c2ccc3c(c2)N(C(C)=O)CCO3)cc1OCC,-2,-24,4,-21,16,.,.
CCn1cc([N+](=O)[O-])c(C(=O)N2N=C(c3ccc(Cl)c(Cl)c3)CC2c2ccccc2O)n1 (centres undefined),15*,44*,-3,73*,18,20*,0
O=C(Nc1ccc(Cl)c(C(F)(F)F)c1)C1Cc2c(-c3ccccc3)ccnc2O1 (centres undefined),-1,.,.,.,.,.,.
CCCOC(=O)CCCC[C@H]1SC[C@@H](NC(=O)OC)[C@H]1NC(=O)OC,14*,0,-3,-18,-2,5,0
Nc1ccn([C@@H]2O[C@H](C(=O)N3CCCN(Cc4cccs4)CC3)[C@@H](O)[C@H]2O)c(=O)n1,5,.,.,.,.,.,.
COc1ccc(-n2c(C)cc(C(=O)COC(=O)Cn3cnc4ccccc43)c2C)cc1,100*,34*,0,18,32,89*,0
Cc1cc(C)n(-c2cccc(F)n2)n1,-4,-7,2,1,7,.,.
O=C(N/N=C/c1cc(Cl)ccc1O)C(=O)Nc1ccccc1OC(F)(F)C(F)F,22*,-15,-17,-3,69*,66*,-1
CN=C1SC(CC(=O)Nc2ccccc2F)C(=O)N1/N=C/c1ccc(O)c(OC)c1 (centres undefined),22*,3,-17,-5,9,15*,0
O=C(Cc1cccc(NC(=O)C2CCCN(C(=O)C3CCCCC3)C2)c1)Nc1cccc(C(=O)N2CCCC2)c1 (centres undefined),-1,-19,.,-20,8,.,.
COc1ccc(-c2[nH]ncc2-c2cscn2)c(O)c1,-6,-10,5,-1,8,.,.
C/C(N=Nc1nc2ccccc2s1)=N\Nc1ccccc1O,-1,-2,-12,-12,19,.,.
CC(=O)N1CCc2cc(S(=O)(=O)NCCC3=CCCCC3)ccc21,82*,38*,1,38,42,80*,0
CCOC(=O)c1cc2c(C)n(-c3ccc(OCC)cc3)c(C)c2ccc1=O,-3,-13,19,-32,26,.,.
O=C(N/N=C/c1cc(Br)ccc1O)C(=O)Nc1ccccc1OC(F)(F)C(F)F,15*,-9,-9,1,31,57*,-2
Cc1cc(OCC(=O)NC2CC(C)(C)NC(C)(C)C2)c2c(C)cc(=O)oc2c1,.,-11,-2,-5,13,-2,0
COc1ccccc1N1C(=O)S/C(=C\c2cc(C)n(C)c2C)C1=O,19*,-3,-4,-9,10,1,0
